Measured values as given in ChEMBL document CHEMBL2380270, “Radiosynthesis and first evaluation in mice of [(18)F]NS14490 for molecular imaging of α7 nicotinic acetylcholine receptors” (Bioorg Med Chem, 2013).

Experiments:
[1] = biological target: Neuronal acetylcholine receptor subunit alpha-7 (Rattus norvegicus, UniProt Q05941); assay: Displacement of [3H]A-585539 from rat brain alpha7 nAChR by scintillation counting analysis
[2] = test system: Femur; assay: Biodistribution in CD1 mouse femur at 200 to 300 kBq, iv measured at 60 mins by gamma counting analysis in presence of NS6740; type: ADME, organism-based; conditions: in vivo, 1 h
Method in brief: (§1)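 Blocking study in female CD-1 mice, n = 7 per blocker, with a matching control group. SSR180711 or NS6740 given at 10 mg kg⁻¹ ip in 0.9% saline 10 min before iv radiotracer (200–300 kBq). Organs taken at 60 min p.i., weighed and gamma-counted; uptake as % ID per g wet weight. Compared with control by two-tailed independent Student's t test.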

[3] = test system: Muscle tissue; assay: Biodistribution in CD1 mouse muscle at 200 to 300 kBq, iv measured at 60 mins by gamma counting analysis in presence of NS6740; type: ADME, organism-based; conditions: in vivo, 1 h
Method in brief: (§2)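 Blocking design in female CD-1 mice, n = 7 per group. The blocker was given at 10 mg kg^-1 i.p. in 0.9% saline 10 min before i.v. 200–300 kBq [18F]radiotracer. Mice were killed at 60 min p.i. and organs weighed and gamma-counted as % ID per g wet weight. Blocked groups were compared with controls by two-tailed independent Student's t test.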

[4] = test system: Zone of skin; assay: Biodistribution in CD1 mouse skin at 200 to 300 kBq, iv measured at 60 mins by gamma counting analysis in presence of NS6740; type: ADME, organism-based; conditions: in vivo, 1 h; method in brief: as §2
[5] = test system: Mus musculus; assay: Biodistribution in CD1 mouse adrenal at 200 to 300 kBq, iv measured at 60 mins by gamma counting analysis in presence of NS6740; type: ADME, organism-based, Adrenal gland; conditions: in vivo, 1 h; method in brief: as §1
[6] = test system: Pancreas; assay: Biodistribution in CD1 mouse pancreas at 200 to 300 kBq, iv measured at 60 mins by gamma counting analysis in presence of NS6740; type: ADME, organism-based; conditions: in vivo, 1 h; method in brief: as §2
[7] = test system: Mus musculus; assay: Biodistribution in CD1 mouse thymus at 200 to 300 kBq, iv measured at 60 mins by gamma counting analysis in presence of NS6740; type: ADME, organism-based; conditions: in vivo, 1 h
Method in brief: (§3)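 Female CD-1 mice given 200–300 kBq tracer intravenously. Animals anaesthetised for blood and urine sampling, then killed by cervical dislocation at 5, 15, 30 or 60 min (n = 3 per time; n = 7 at 60 min). Organs removed and weighed, activity gamma-counted, expressed as % injected dose per g wet weight. Blocking arm: 10 mg/kg i.p. in 0.9% saline, 10 min before tracer; two-tailed unpaired t test versus control.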

[8] = test system: Spleen; assay: Biodistribution in CD1 mouse spleen at 200 to 300 kBq, iv measured at 60 mins by gamma counting analysis in presence of NS6740; type: ADME, organism-based; conditions: in vivo, 1 h; method in brief: as §2
[9] = test system: Urinary bladder; assay: Biodistribution in CD1 mouse bladder at 200 to 300 kBq, iv measured at 60 mins by gamma counting analysis in presence of NS6740; type: ADME, organism-based; conditions: in vivo, 1 h; method in brief: as §1
[10] = Biodistribution in CD1 mouse urine at 200 to 300 kBq, iv measured at 60 mins by gamma counting analysis in presence of NS6740; type: ADME, organism-based; conditions: in vivo, 1 h; method in brief: as §3
[11] = test system: Kidney; assay: Biodistribution in CD1 mouse kidney at 200 to 300 kBq, iv measured at 60 mins by gamma counting analysis in presence of NS6740; type: ADME, organism-based; conditions: in vivo, 1 h; method in brief: as §1
[12] = test system: Liver; assay: Biodistribution in CD1 mouse liver at 200 to 300 kBq, iv measured at 60 mins by gamma counting analysis in presence of NS6740; type: ADME, organism-based; conditions: in vivo, 1 h; method in brief: as §2
[13] = test system: Mus musculus; assay: Biodistribution in CD1 mouse large intestine at 200 to 300 kBq, iv measured at 60 mins by gamma counting analysis in presence of NS6740; type: ADME, organism-based; conditions: in vivo, 1 h; method in brief: as §1
[14] = test system: Stomach; assay: Biodistribution in CD1 mouse stomach at 200 to 300 kBq, iv measured at 60 mins by gamma counting analysis in presence of NS6740; type: ADME, organism-based; conditions: in vivo, 1 h; method in brief: as §2
[15] = test system: Mus musculus; assay: Biodistribution in CD1 mouse small intestine at 200 to 300 kBq, iv measured at 60 mins by gamma counting analysis in presence of NS6740; type: ADME, organism-based; conditions: in vivo, 1 h; method in brief: as §2
[16] = test system: Lung; assay: Biodistribution in CD1 mouse lung at 200 to 300 kBq, iv measured at 60 mins by gamma counting analysis in presence of NS6740; type: ADME, organism-based; conditions: in vivo, 1 h; method in brief: as §2
[17] = test system: Brain; assay: Biodistribution in CD1 mouse brain at 200 to 300 kBq, iv measured at 60 mins by gamma counting analysis in presence of NS6740; type: ADME, organism-based; conditions: in vivo, 1 h; method in brief: as §1
[18] = test system: Heart; assay: Biodistribution in CD1 mouse heart at 200 to 300 kBq, iv measured at 60 mins by gamma counting analysis in presence of NS6740; type: ADME, organism-based; conditions: in vivo, 1 h; method in brief: as §1
[19] = test system: Blood; assay: Biodistribution in CD1 mouse blood at 200 to 300 kBq, iv measured at 60 mins by gamma counting analysis in presence of NS6740; type: ADME, organism-based; conditions: in vivo, 1 h; method in brief: as §1
[20] = biological target: T1, Neuronal acetylcholine receptor subunit alpha-7 (Homo sapiens, UniProt P36544); assay: Binding affinity to alpha7 nAChR (unknown origin)
Method in brief: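 Radioligand competition on homogenates of SH-SY5Y cells transfected with human α7 nAChR. [³H]methyllycaconitine at about 0.3 nM working concentration, test ligand in serial dilution 10 pM–10 µM. Buffer 50 mM Tris–HCl pH 7.4 with 120 mM NaCl, 5 mM KCl, 2.5 mM MgCl₂, 1 mM CaCl₂. Nonspecific binding defined with 300 µM (−)-nicotine tartrate. Incubated 240 min at room temperature, then filtered on PEI-soaked GF/B and counted by scintillation. Run in triplicate; IC50 by non-linear regression, Ki by Cheng–Prusoff.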

[21] = Cyclohexane-PBS distribution coefficient, log D of the compound at pH 7.2 after 30 mins by shake-flask method; type: physicochemical; conditions: pH 7.2, 0.5 h
[22] = n-Octanol-PBS distribution coefficient, log D of the compound at pH 7.2 after 30 mins by shake-flask method; type: physicochemical
[23] = Stability of the compound in Tris-HCl buffer assessed as compound remaining at pH 6.7 measured up to 2 hrs by radio-TLC analysis; type: physicochemical; conditions: read-out: Stability
Method in brief: (§4)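 Tracer formulated in isotonic saline, then diluted 1:20 into 50 mM Tris–HCl (pH 6.7) or PBS (pH 7.2). Stirred at 40 °C for up to 2 h, sampled at 5, 10, 30, 60, 90 and 120 min, and analysed by radio-TLC for intact tracer.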

[24] = Stability of the compound in PBS buffer assessed as compound remaining at pH 7.2 measured up to 2 hrs by radio-TLC analysis; type: physicochemical; conditions: read-out: Stability; method in brief: as §4
[25] = Stability of the compound in Tris-HCl buffer assessed as compound remaining at pH 6.7 measured at 5 mins by radio-TLC analysis; type: physicochemical; conditions: read-out: Stability; method in brief: as §4
[26] = Stability of the compound in PBS buffer assessed as compound remaining at pH 7.2 measured at 5 mins by radio-TLC analysis; type: physicochemical; conditions: read-out: Stability; method in brief: as §4
[27] = Ratio of drug level in brain to plasma in CD1 mouse at 200 to 300 kBq, iv measured at 15 mins; type: ADME, organism-based; conditions: read-out: BPR
Method in brief: (§5)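 Female CD-1 mice injected intravenously with 200–300 kBq tracer. Animals killed at 5, 15, 30 and 60 min (n = 3; n = 7 at 60 min). Brain and plasma activity gamma-counted as % ID/g wet weight, and the brain-to-plasma ratio taken from these values.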

[28] = Ratio of drug level in brain to plasma in CD1 mouse at 200 to 300 kBq, iv measured at 60 mins; type: ADME, organism-based; conditions: read-out: BPR; method in brief: as §5
[29] = Ratio of drug level in brain to plasma in CD1 mouse at 200 to 300 kBq, iv measured at 30 mins; type: ADME, organism-based; conditions: read-out: BPR; method in brief: as §5
[30] = Ratio of drug level in brain to plasma in CD1 mouse at 200 to 300 kBq, iv measured at 5 mins; type: ADME, organism-based; conditions: read-out: BPR; method in brief: as §5
[31] = test system: Brain; assay: Biodistribution in CD1 mouse brain measured at 60 mins by autoradiographic analysis; type: ADME, organism-based; conditions: in vivo, 1 h
[32] = organism: Homo sapiens; assay: Selectivity ratio of Ki for human alpha4beta2 nAChR to Ki for human alpha7 nAChR
[33] = organism: Homo sapiens; assay: Selectivity ratio of Ki for human alpha3beta4 nAChR to Ki for human alpha7 nAChR
[34] = biological target: Neuronal acetylcholine receptor; alpha4/beta2 (Homo sapiens, UniProt P17787+P43681); assay: Displacement of (+/-)[3H]-epibatidine from human alpha4beta2 nAChR transfected in HEK293 cells after 90 mins by liquid scintillation counting analysis; type: cell-based
Method in brief: (§6)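 Homogenates of HEK293 cells transfected with human α4β2 or α3β4 nAChR, with about 0.5 nM (±)-[3H]epibatidine and compound 10 pM–10 µM. Buffer: 50 mM Tris–HCl pH 7.4 with NaCl, KCl, MgCl2 and CaCl2. Incubated 90 min at room temperature; nonspecific binding defined with 300 µM (−)-nicotine tartrate. Filtered onto PEI-soaked GF/B, scintillation counted, triplicates; IC50 by nonlinear regression, Ki by Cheng–Prusoff.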

[35] = biological target: Neuronal acetylcholine receptor; alpha3/beta4 (Homo sapiens, UniProt P30926+P32297); assay: Displacement of (+/-)[3H]-epibatidine from human alpha3beta4 nAChR transfected in HEK293 cells after 90 mins by liquid scintillation counting analysis; type: cell-based; method in brief: as §6
[36] = biological target: T1, Neuronal acetylcholine receptor subunit alpha-7; assay: Displacement of [3H]-methyllycaconitine from human alpha7 nAChR transfected in human SH-SY5Y cells after 240 mins by liquid scintillation counting analysis; type: cell-based
Method in brief: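 Homogenates of SH-SY5Y cells transfected with human α7 nAChR, with about 0.3 nM [3H]methyllycaconitine and compound 10 pM–10 µM in Tris–HCl pH 7.4 saline buffer. Incubated 240 min at room temperature; nonspecific binding defined with 300 µM (−)-nicotine tartrate. Filtered onto PEI-soaked GF/B, washed with ice-cold Tris, scintillation counted, triplicates; Ki via Cheng–Prusoff.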

T1 sequence (P36544 whole entry): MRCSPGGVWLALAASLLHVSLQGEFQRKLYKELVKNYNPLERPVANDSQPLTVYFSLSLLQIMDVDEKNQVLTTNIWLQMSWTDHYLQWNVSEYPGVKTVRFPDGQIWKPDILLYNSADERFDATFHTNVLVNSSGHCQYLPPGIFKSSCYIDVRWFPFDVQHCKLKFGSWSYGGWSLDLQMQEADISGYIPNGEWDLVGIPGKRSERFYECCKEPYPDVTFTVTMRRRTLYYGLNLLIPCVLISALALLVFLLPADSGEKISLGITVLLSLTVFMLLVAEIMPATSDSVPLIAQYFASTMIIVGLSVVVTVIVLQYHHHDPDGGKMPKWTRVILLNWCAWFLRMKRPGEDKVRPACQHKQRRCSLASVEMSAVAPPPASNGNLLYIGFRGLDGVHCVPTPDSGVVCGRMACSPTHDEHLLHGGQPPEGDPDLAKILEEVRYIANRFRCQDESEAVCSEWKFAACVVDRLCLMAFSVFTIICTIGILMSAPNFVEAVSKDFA
Chain of Neuronal acetylcholine receptor; alpha4/beta2 (P17787 whole entry): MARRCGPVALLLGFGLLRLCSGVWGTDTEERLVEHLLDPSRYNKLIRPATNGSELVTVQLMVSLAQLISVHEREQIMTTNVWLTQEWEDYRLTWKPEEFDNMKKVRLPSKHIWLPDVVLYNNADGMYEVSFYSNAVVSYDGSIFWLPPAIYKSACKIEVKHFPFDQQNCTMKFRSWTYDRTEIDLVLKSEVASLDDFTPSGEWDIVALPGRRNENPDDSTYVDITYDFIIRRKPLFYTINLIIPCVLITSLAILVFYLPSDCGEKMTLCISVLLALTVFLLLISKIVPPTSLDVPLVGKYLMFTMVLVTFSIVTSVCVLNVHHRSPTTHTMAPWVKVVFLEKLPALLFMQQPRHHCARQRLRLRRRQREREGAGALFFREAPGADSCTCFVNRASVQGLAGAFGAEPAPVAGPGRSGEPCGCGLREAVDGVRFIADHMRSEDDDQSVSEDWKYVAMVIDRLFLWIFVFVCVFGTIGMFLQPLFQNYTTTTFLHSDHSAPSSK
Chain of Neuronal acetylcholine receptor; alpha4/beta2 (P43681 whole entry): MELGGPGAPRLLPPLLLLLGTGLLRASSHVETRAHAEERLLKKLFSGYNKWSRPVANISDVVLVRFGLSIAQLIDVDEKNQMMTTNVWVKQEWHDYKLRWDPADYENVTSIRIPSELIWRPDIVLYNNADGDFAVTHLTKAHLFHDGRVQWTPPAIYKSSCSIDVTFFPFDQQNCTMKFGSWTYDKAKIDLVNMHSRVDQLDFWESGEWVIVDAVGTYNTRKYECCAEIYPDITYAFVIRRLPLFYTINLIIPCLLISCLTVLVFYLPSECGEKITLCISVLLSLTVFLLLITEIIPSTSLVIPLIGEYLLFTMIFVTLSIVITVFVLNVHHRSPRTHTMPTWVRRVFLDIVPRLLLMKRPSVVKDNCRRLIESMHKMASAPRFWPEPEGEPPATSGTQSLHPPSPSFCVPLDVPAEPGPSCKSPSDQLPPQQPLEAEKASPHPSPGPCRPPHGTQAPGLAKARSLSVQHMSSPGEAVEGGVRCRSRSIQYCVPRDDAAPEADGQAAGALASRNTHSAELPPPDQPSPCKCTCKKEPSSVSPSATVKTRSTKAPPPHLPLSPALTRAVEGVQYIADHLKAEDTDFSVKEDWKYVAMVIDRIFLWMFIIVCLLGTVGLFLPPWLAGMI
Chain of Neuronal acetylcholine receptor; alpha3/beta4 (P30926 whole entry): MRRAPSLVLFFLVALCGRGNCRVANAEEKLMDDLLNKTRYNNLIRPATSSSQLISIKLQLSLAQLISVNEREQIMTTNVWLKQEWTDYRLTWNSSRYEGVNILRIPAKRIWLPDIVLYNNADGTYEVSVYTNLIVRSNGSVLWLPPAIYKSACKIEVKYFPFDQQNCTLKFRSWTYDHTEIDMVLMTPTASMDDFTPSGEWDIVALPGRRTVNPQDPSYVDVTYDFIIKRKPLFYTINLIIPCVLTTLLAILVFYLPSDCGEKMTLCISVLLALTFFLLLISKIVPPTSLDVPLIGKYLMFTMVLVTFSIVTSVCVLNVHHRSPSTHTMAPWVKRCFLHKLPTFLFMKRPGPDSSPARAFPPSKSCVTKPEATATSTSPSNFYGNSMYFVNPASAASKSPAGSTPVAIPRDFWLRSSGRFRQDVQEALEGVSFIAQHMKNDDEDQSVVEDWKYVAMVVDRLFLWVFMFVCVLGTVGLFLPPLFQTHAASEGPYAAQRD
Chain of Neuronal acetylcholine receptor; alpha3/beta4 (P32297 whole entry): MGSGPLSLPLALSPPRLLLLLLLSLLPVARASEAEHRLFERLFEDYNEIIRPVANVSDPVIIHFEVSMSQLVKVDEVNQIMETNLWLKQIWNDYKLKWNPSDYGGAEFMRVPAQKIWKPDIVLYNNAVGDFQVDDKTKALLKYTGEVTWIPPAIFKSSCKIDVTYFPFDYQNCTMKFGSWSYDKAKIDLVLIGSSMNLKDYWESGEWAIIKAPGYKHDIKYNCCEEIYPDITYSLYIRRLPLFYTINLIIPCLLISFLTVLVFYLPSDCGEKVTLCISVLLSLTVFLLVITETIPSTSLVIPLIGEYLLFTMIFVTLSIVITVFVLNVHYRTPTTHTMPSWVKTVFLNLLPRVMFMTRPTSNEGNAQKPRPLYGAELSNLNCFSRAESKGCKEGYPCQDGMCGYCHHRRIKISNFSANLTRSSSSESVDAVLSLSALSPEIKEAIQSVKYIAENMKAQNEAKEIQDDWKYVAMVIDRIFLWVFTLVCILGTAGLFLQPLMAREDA
Chain of Neuronal acetylcholine receptor subunit alpha-7 (Rattus norvegicus, UniProt Q05941) (Q05941 whole entry): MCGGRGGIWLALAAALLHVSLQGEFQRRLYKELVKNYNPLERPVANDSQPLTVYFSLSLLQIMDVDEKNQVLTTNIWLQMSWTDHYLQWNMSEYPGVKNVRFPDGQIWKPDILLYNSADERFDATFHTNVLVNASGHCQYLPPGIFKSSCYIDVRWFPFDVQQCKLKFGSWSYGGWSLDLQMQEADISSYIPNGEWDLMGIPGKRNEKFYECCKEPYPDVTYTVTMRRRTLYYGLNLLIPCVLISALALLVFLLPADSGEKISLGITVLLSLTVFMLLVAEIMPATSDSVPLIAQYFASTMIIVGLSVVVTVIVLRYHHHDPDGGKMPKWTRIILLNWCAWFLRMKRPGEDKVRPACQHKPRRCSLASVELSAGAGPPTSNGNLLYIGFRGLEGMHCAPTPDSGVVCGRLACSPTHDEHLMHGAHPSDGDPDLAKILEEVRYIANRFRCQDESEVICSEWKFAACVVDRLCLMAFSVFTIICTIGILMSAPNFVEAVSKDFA

**Q.** For `O=C(c1ccc(-c2cccc(C(F)(F)F)c2)o1)N1CCN2CCC1CC2`, which Ki [1] is on record?
**A.** 1.1 nM

**Q.** What about the Drug uptake [2] of the same compound?
**A.** 1.49 % ID/g

**Q.** And the Drug uptake [3]?
**A.** 1.05 % ID/g

**Q.** And the Drug uptake [4]?
**A.** 1.7 % ID/g

**Q.** And the Drug uptake [5]?
**A.** 2.51 % ID/g

**Q.** And the Drug uptake [6]?
**A.** 3.04 % ID/g

**Q.** And the Drug uptake [7]?
**A.** 2.25 % ID/g

**Q.** What about the Drug uptake [8] of the same compound?
**A.** 6.57 % ID/g

**Q.** And the Drug uptake [9]?
**A.** 1.45 % ID/g

**Q.** What about the Drug uptake [10] of the same compound?
**A.** 218 % ID/g

**Q.** What about the Drug uptake [11] of the same compound?
**A.** 11.7 % ID/g

**Q.** What about the Drug uptake [12] of the same compound?
**A.** 6.67 % ID/g

**Q.** And the Drug uptake [13]?
**A.** 5.11 % ID/g

**Q.** What about the Drug uptake [14] of the same compound?
**A.** 9.71 % ID/g

**Q.** And the Drug uptake [15]?
**A.** 15.3 % ID/g

**Q.** What about the Drug uptake [16] of the same compound?
**A.** 4.56 % ID/g

**Q.** What about the Drug uptake [17] of the same compound?
**A.** 0.14 % ID/g

**Q.** And the Drug uptake [18]?
**A.** 1.77 % ID/g

**Q.** And the Drug uptake [19]?
**A.** 0.75 % ID/g

**Q.** With `Fc1ccc(-c2nnc(N3CCN4CCC3CC4)o2)cc1` as the compound, how does the Ki [20] read?
**A.** 11.6 nM

**Q.** What does the source list for `[18F]CCn1ccc2ccc(-c3nnc(N4CCN5CCC4CC5)o3)cc21`?
**A.** logD [21]: -2.05; logD at 0.5 h [22]: 1.11; remaining at 2 h [23]: ≥ 97%; remaining at 2 h [24]: ≥ 97%; remaining at 5 min [25]: 98%; remaining at 5 min [26]: 98%; Kp at 0.25 h [27]: 0.18; Kp at 1 h [28]: 0.26; Kp at 0.5 h [29]: 0.19; Kp at 5 min [30]: 0.11

**Q.** Which Drug uptake [31] does the source give for `[18F]c1ccc(-c2nnc(N3CCN4CCC3CC4)o2)cc1` here?
**A.** 1.73 % ID/g

**Q.** What does the source list for `FCCn1ccc2ccc(-c3nnc(N4CCN5CCC4CC5)o3)cc21`?
**A.** Ratio Ki [32]: > 400; Ratio Ki [33]: 40.8; Ki [34]: > 1000 nM; Ki [35]: 102 nM; Ki [36]: 2.5 nM
